Assay results from ChEMBL document CHEMBL1123247, “Nucleoside conjugates. 7. Synthesis and antitumor activity of 1-beta-D-arabinofuranosylcytosine conjugates of ether lipids” (J Med Chem, 1986).

How the values were obtained:
Format in all cases: functional, Mus musculus
L1210 [1] = experiment: Antitumor activity was determined against the ic implanted L1210 lymphoid leukemia in mice by percent increase in life span at 167 mg/kg (treatment of 1, 5, 9qd schedule) dosage
Summary of the method: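 DBA/2J mice, groups of 6 (26-32 g), got 1 × 10^5 L1210 cells ic on day 0. Dosing was ip starting 24 h later, as a sonicated solution or suspension in 0.9% NaCl with 0.5% Tween-80, over a wide dose range. Mice were followed daily until death. Median survival T/C was taken from survivors per NCI protocols, and ILS = (T/C − 1) × 100. Active range means doses giving ILS ≥25%; optimal dose means greatest ILS.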

L1210 [2] = experiment: Antitumor activity was determined against the ip implanted L1210 leukemia in mice by range in survival days at 80 mg/kg (treatment of 1-5qd schedule) dosage; Range is 21-30; conditions: route intraperitoneal
Summary of the method: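 DBA/2J mice, 23-28 g, in groups of 6, were inoculated ip with 1×10^6 L1210 cells on day 0. Dosing was ip starting 24 h later on the stated daily schedules. Conjugates were given as sonicated solutions and reference prodrugs as suspensions in 0.9% NaCl with 0.5% Tween-80. Mice were observed daily until death or 45 days. Median survival T/C was calculated from survivors per NCI protocols.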

P388 [3] = experiment: Antitumor activity against ip implanted P388 leukemia in mice expressed as active dose range (1 qd treatment schedule) required to produce increase in life span by >25% was determined; Range is 100-600
Summary of the method: (§1)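 P388 leukemia: 1 × 10^6 cells were given ip on day 0 to DBA/2J mice, groups of 6 (23-33 g). Treatment was ip from 24 h after inoculation, vehicle 0.9% NaCl with 0.5% Tween-80. Mice were observed daily until death or 45 days. Median survival T/C was calculated from survivors per NCI protocols, and ILS = (T/C − 1) × 100. Active range means doses giving ILS ≥25%; optimal dose means greatest ILS.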

L1210 [4] = experiment: Antitumor activity was determined against the ip implanted L1210 leukemia in mice by change in […] at 400 mg/kg (treatment of 1-5qd schedule) dosage; conditions: dose 200 mg/kg; route intraperitoneal; in the assay text read “200 mg/kg” for “400 mg/kg”
Summary of the method: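 DBA/2J mice, 6 per group (wt 23-28 g), inoculated ip with 1×10^6 L1210 cells on day 0. Treatment was given ip in 0.9% NaCl with 0.5% Tween-80, starting 24 h later. Weight change was taken on day 8. Mice were observed daily until death or 45 days. Median survival T/C and %ILS = (T/C − 1) × 100 came from survivors per NCI protocols, and 45-day survivors were counted.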

P388 [5] = experiment: Antitumor activity was determined against the ip implanted P388 leukemia in mice by range in survival days at 500 mg/kg (treatment of 1qd schedule) dosage; Range is 23->45; conditions: route intraperitoneal
P388 [6] = experiment: Antitumor activity was determined against the ip implanted P388 leukemia in mice by percent median survival rate (treated/control) at 60 mg/kg (1-5qd treatment schedule) dosage; 23.0/11.0; conditions: route intraperitoneal
P388 [7] = experiment: Antitumor activity against ip implanted P388 leukemia in mice expressed as active dose range (1,5,9qd treatment schedule) required to produce increase in life span by >25% was determined; Range is 100-167; summary of the method: as §1

`CCCCCCCCCCCCCCCCOCC(COP(=O)(O)OP(=O)(O)OC[C@H]1O[C@@H](n2ccc(N)nc2=O)[C@@H](O)[C@@H]1O)OC(=O)CCCCCCCCCCCCCCC` (mixture of isomers) showed an ILS (L1210 [1]) of 200 and a Range (L1210 [2]) of 21.

Compound `Nc1ccn([C@@H]2O[C@H](CO)[C@@H](O)[C@@H]2O)c(=O)n1` [CYTARABINE] has an Active dose range (P388 [3]) of 100 mg/kg/day and a Weight change (L1210 [4]) of -2.9 g mouse-1.

With `CCCCCCCCCCCCCCCCCCOCC(COP(=O)(O)OP(=O)(O)OC[C@H]1O[C@@H](n2ccc(N)nc2=O)[C@@H](O)[C@@H]1O)OC(=O)CCCCCCCCCCCCCCC` (mixture of isomers) the Range (P388 [5]) was 23 and the T/C (P388 [6]) was 23%.

`CCCCCCCCCCCCCCCC(=O)OC[C@H](COP(=O)(O)OP(=O)(O)OC[C@H]1O[C@@H](n2ccc(N)nc2=O)[C@@H](O)[C@@H]1O)OC(=O)CCCCCCCCCCCCCCC` gave an Active dose range (P388 [7]) of 100 mg/kg/day.
